Measured values reported in ChEMBL document CHEMBL3808335, “Discovery of KLS-13019, a Cannabidiol-Derived Neuroprotective Agent, with Improved Potency, Safety, and Permeability” (ACS Med Chem Lett, 2016).
Converted amounts (≈) assume the structure as drawn.

Legend:
[1] = Neuroprotective activity in rat hippocampal neurons assessed as protection against ethanol induced cell death by measuring neuronal viability after 5 hrs by carboxyfluorescein diacetate dye based fluorimetric analysis; format: functional, Hippocampal neurone
How it was run: (§1)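 Ethanol (30 mM) used as toxin. Viability read by CFDA fluorescence, cell death by propidium iodide. Full efficacy defined as the fluorescence of neurons without toxin.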

[2] = Neuroprotective activity in rat hippocampal neurons assessed as protection against ethanol induced cell death after 5 hrs by propidium iodide staining based fluorimetric analysis; format: functional, Hippocampal neurone; how it was run: as §1
[3] = Neuroprotective activity in rat hippocampal neurons assessed as protection against ammonium acetate induced cell death by measuring neuronal viability after 5 hrs by carboxyfluorescein diacetate dye based fluorimetric analysis; format: functional, Hippocampal neurone
How it was run: (§2)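 Ammonium acetate (300 μM) used as toxin. Viability read by CFDA fluorescence, cell death by propidium iodide. Full efficacy defined as the fluorescence of neurons without toxin.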

[4] = Neuroprotective activity in rat hippocampal neurons assessed as protection against ammonium acetate induced cell death after 5 hrs by propidium iodide staining based fluorimetric analysis; format: functional, Hippocampal neurone; how it was run: as §2
[5] = Toxicity in rat hippocampal neurons assessed as neuronal viability after 5 hrs by carboxyfluorescein diacetate dye based fluorimetric analysis; set-up: species or system Hippocampal neurone; settings: read-out: TC50
Cannabinoid receptor 1 [6] = target: T1, Cannabinoid receptor 1 (Homo sapiens, UniProt P21554); experiment: Displacement of [3H]CP 55940 from human recombinant CB1 receptor expressed in CHO cell membranes at 10 uM after 120 mins by scintillation counting analysis
[7] = target: Cannabinoid receptor 2 (Homo sapiens) (UniProt P34972); experiment: Displacement of [3H]WIN 55212-2 from human recombinant CB2 receptor expressed in CHO cell membranes at 10 uM after 120 mins by scintillation counting analysis
Cannabinoid receptor 1 [8] = target: T1, Cannabinoid receptor 1; experiment: Displacement of [3H]CP 55940 from human CB1 receptor after 1 hr by liquid scintillation spectrometry
[9] = Kinetic aqueous solubility of the compound at pH 7.4
[10] = Apparent permeability from apical to basolateral side in human Caco cells; settings: Caco-2
[11] = Efflux ratio of permeability from basolateral to apical over apical to basolateral side in human Caco cells; settings: Caco-2
MDR1 [12] = experiment: Apparent permeability from apical to basolateral side in MDCK cells expressing MDR1; settings: dog
MDR1 [13] = experiment: Efflux ratio of permeability from basolateral to apical over apical to basolateral side in MDCK cells expressing MDR1; settings: dog
in vitro = settings: rat, rat hippocampal neurons
[14] = Rattus norvegicus, Hippocampal neurone, 5 h, read-out: EC50

T1 sequence (P21554 whole entry): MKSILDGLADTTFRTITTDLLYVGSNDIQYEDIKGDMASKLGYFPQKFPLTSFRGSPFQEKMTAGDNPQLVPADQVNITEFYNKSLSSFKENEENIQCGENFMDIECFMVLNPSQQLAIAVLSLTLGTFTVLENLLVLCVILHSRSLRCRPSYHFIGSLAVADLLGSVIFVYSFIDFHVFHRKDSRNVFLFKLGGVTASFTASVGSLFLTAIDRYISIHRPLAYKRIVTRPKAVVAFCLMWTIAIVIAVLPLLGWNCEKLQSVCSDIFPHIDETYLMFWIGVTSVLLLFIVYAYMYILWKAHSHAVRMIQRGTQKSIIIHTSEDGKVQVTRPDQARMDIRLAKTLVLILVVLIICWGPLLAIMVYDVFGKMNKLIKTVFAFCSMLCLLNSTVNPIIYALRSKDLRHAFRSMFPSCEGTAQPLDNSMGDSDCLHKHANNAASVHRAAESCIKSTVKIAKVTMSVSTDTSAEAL
Cannabinoid receptor 2 (Homo sapiens), sequence (P34972 whole entry): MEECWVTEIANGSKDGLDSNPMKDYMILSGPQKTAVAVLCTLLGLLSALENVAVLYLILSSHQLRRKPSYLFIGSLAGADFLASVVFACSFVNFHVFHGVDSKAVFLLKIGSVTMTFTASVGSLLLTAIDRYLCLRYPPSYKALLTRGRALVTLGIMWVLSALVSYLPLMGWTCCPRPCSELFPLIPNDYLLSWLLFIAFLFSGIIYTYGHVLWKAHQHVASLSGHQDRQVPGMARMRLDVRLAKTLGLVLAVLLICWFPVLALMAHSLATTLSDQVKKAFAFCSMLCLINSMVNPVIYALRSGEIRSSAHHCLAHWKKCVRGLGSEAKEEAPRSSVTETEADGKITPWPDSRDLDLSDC

| Compound | EC50 [1, 14] [µM] | EC50 [2, 14] [µM] | EC50 [3, 14] [µM] | EC50 [4, 14] [µM] | further results |
| --- | --- | --- | --- | --- | --- |
| C=C(C)[C@@H]1CCC(C)=C[C@H]1c1c(O)cc(CCn2ccnn2)cc1O | 5 | 2 | 3 | 1 | CC50 at 5 h [5]: > 100 µM; inhibition (Cannabinoid receptor 1 [6]): 6%; inhibition [7]: 1% |
| C=C(C)[C@@H]1CCC(C)=C[C@H]1c1c(O)cc(CCn2nccn2)cc1O | > 100 | > 100 | > 100 | > 100 |  |
| C=C(C)[C@@H]1CCC(C)=C[C@H]1c1c(O)cc(CCCCC(=O)O)cc1O | 10 | 7 | 4 | 30 |  |
| C=C(C)[C@@H]1CCC(C)=C[C@H]1c1c(O)cc(CCOCC)cc1O | 0.3 | 3 | 36 | 0.2 |  |
| CCCCCCC(C)(C)c1cc(O)c(C2CCCCC2)c(O)c1 |  |  |  |  | Ki (Cannabinoid receptor 1 [8]): 0.011 µM |
| C=C(C)[C@@H]1CCC(C)=C[C@H]1c1c(O)cc(CCN2CCOCC2)cc1O | 5 | 24 | > 100 | 20 |  |
| C=C(C)[C@@H]1CCC(C)=C[C@H]1c1c(O)cc(CC(=O)N2CCOCC2)cc1O | > 100 | > 100 | > 100 | > 100 |  |
| C=C(C)[C@@H]1CCC(C)=C[C@H]1c1c(O)cc(CC2CN(C(=O)OCC)C2)cc1O | 0.03 | 0.02 | 0.11 | 0.05 | CC50 at 5 h [5]: > 100 µM; inhibition (Cannabinoid receptor 1 [6]): 19%; inhibition [7]: 37%; solubility kinetic [9]: 16.6 µM (≈ 6.4 µg/mL); Papp A→B [10]: 22 ×10⁻⁶ cm/s; efflux ratio [11]: 0.5; Papp A→B (MDR1 [12]): 11 ×10⁻⁶ cm/s; efflux ratio (MDR1 [13]): 0.97; selectivity ratio at 5 h (in vitro): 900 |
| C=C(C)[C@@H]1CCC(C)=C[C@H]1c1c(O)cc(CC2CN(C(C)=O)C2)cc1O | 0.08 | 0.05 | 0.04 | 0.04 | CC50 at 5 h [5]: 300 µM; inhibition (Cannabinoid receptor 1 [6]): 13%; inhibition [7]: 56%; solubility kinetic [9]: 87 µM (≈ 30.9 µg/mL); Papp A→B [10]: 49 ×10⁻⁶ cm/s; efflux ratio [11]: 0.53; Papp A→B (MDR1 [12]): 35 ×10⁻⁶ cm/s; efflux ratio (MDR1 [13]): 1.02; selectivity ratio at 5 h (in vitro): 7500 |
| C=C(C)[C@@H]1CCC(C)=C[C@H]1c1c(O)cc(CC2CN(C)C2)cc1O |  |  |  |  | EC50 ([1]; hippocampal neurone): ND(toxic); EC50 ([2]; hippocampal neurone): ND(toxic); EC50 ([3]; hippocampal neurone): ND(toxic); EC50 ([4]; hippocampal neurone): ND(toxic) |
| C=C(C)[C@@H]1CCC(C)=C[C@H]1c1c(O)cc(CCCCCO)cc1O | 54 | > 100 | > 100 | > 100 |  |
| C=C(C)[C@@H]1CCC(C)=C[C@H]1c1c(O)cc(CCCCC)cc1O [CANNABIDIOL] | 1 | 3 | 2 | 4 | CC50 at 5 h [5]: 33 µM; solubility kinetic [9]: 17 µM (≈ 5.35 µg/mL); Papp A→B [10]: < 1.5 ×10⁻⁶ cm/s; Papp A→B (MDR1 [12]): < 2.23 ×10⁻⁶ cm/s |
| C=C(C)[C@@H]1CCC(C)=C[C@H]1c1c(O)cc(CC2COC2)cc1O | 18 | 10 | 35 | 20 |  |
| C=C(C)[C@@H]1CCC(C)=C[C@H]1c1c(O)cc(CCNC(C)=O)cc1O | 30 | 17 | > 100 | > 100 |  |
| C=C(C)[C@@H]1CCC(C)=C[C@H]1c1c(O)cc(O)cc1CC1CN(C(C)=O)C1 | > 100 | > 100 | > 100 | > 100 |  |
